The test system of one series is RKO. Put plainly: Antiproliferative activity against human RKO cells assessed as reduction in cell viability at 0.03 to 30 uM incubated for 72 hrs by Alamar blue based assay. The following applies: dose 0.03-30 µM. The class given is functional. In a few lines:
(§1)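 Matched p53 wild-type/deficient pairs (HCT116 p53+/+ and p53-/-; RKO-neo and RKO-E6a) seeded in triplicate, attached overnight. Media replaced with DMSO control or compound media, 0.03 to 30 µM, 72 h. Viability read as fluorescence after AlamarBlue incubation. Triplicate in two separate experiments; mean ±SEM.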
On the technique in general: Alamar Blue is a resazurin reagent that responds to reducing activity.

For series [1], the system named is HCT-116. Put plainly: Antiproliferative activity against human HCT-116 cells contains wild-type p53 gene assessed as reduction in cell viability at 0.03 to 30 uM incubated for 72 hrs by Alamar blue based assay. The class given is functional. The following applies: dose 0.03-30 µM. Summed up: as §1
Series [2] concerns HCT-116. Put plainly: Antiproliferative activity against human HCT-116 cells deficient in p53 gene assessed as reduction in cell viability at 0.03 to 30 uM incubated for 72 hrs by Alamar blue based assay. It is filed as functional. The following applies: dose 0.03-30 µM. Summed up:
as §1

For series [3], the target named is T1, N-lysine methyltransferase SMYD2 (Homo sapiens, UniProt Q9NRG4). Put plainly: Inhibition of SMYD2 (unknown origin).
The target in series [4] is T1, N-lysine methyltransferase SMYD2. Put plainly: Ratio of IC50 for SMYD2 (unknown origin) to IC50 for inhibition of SMYD2 (unknown origin) expressed in human U2OS cells. It is filed as cell-based.
For series [5] the target is unchanged. Put plainly: Inhibition of SMYD2 (unknown origin) expressed in human U2OS cells assessed as reduction in monomethylated p53 levels incubated for 24 hrs by immunofluorescence assay. It is filed as cell-based. Summed up: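 U2OS plated 8,000 cells/well, transfected (Fugene) with FLAG-tagged wild-type SMYD2 construct. Compound from DMSO in media (final DMSO 0.2%), 24 h. Cells PFA-fixed, stained with anti-FLAG (1:800), polyclonal anti-monomethyl p53 K370 peptide antibody (1:1000) and DAPI, then imaged. IC50 from fluorescent intensity per cell for methylation; DAPI count gave the cell-count IC50.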

Series [6] is described as follows: Intrinsic clearance in human liver microsomes. The class given is ADME, Microsome. The following applies: read-out: CLH. On the technique in general: Microsomes from liver hold many membrane-bound enzymes, among them those of drug oxidation.
Series [7] can be described thus: Unbound fraction in human plasma by equilibrium dialysis. It is filed as ADME, cell-free. Summed up: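 Human plasma, compound added from DMSO stock; fraction unbound (fu%) by equilibrium dialysis.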
Series [8] is described as follows: Solubility of compound in 0.1 M phosphate buffer at pH 7.4 at 25 degC after 24 hrs. It is filed as physicochemical. In a few lines:
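Solid sample shaken 24 h in 0.1 M phosphate buffer, pH 7.4, 25 °C.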

A further series concerns RKOE6. The experiment in a line: Antiproliferative activity against human RKOE6 cells assessed as reduction in cell viability at 0.03 to 30 uM incubated for 72 hrs by Alamar blue based assay. It is filed as functional. The following applies: dose 0.03-30 µM. In a few lines: as §1

In brackets after ≈: the same amount, converted by molar mass. Activity calls are given as the source filed them. No cut-off for these calls is given here.

One compound from ChEMBL document CHEMBL4680102, “Design, Synthesis, and Biological Activity of Substrate Competitive SMYD2 Inhibitors” (J Med Chem, 2016) can be followed below.

Usually IC50 stands for the concentration needed to halve the response being measured. By EC50 is commonly meant the concentration at which the effect is half-maximal. In general, fraction unbound refers to the share of the substance not bound to proteins or other matrix. The low end stands for extensive binding, the high end for weak binding. For orientation: solubility means the dissolved amount per volume that the medium holds.

T1 sequence (Q9NRG4 whole entry): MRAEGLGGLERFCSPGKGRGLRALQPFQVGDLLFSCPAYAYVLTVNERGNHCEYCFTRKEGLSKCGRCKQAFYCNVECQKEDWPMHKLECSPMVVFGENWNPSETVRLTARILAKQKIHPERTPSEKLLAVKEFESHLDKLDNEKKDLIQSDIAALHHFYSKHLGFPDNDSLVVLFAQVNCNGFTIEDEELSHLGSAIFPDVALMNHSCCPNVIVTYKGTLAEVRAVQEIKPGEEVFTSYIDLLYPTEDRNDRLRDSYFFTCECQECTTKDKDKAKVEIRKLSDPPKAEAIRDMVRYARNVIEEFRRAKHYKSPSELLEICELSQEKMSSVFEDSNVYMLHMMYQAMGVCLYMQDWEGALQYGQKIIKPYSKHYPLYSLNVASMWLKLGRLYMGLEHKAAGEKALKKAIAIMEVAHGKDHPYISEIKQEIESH

Take `N#Cc1cc(C(=O)NCCCN2CCCC2)cc(-c2ccccc2N2CCN(CCc3ccc(Cl)c(Cl)c3)CC2)c1`: the result with RKO, in the series on HCT-116 [1], with HCT-116 [2] and in the series on RKOE6 was Active. The values for the IC50 in series [3] and in series [5] were 138 nM and 670 nM, respectively. Moreover, the Ratio IC50 in series [4] was more than 2. Further, the EC50 in [5] is 425 nM. In addition, the microsomal CLint in [6] is 73 µL/min/mg. Also, in series [7], the fraction unbound is less than 0.01. For the same compound, the solubility at 24 h in series [8] is 34 µM (≈ 20.1 µg/mL).
